The results in this text go back to ChEMBL document CHEMBL3774328, “Optimization by Molecular Fine Tuning of Dihydro-β-agarofuran Sesquiterpenoids as Reversers of P-Glycoprotein-Mediated Multidrug Resistance” (J Med Chem, 2016).

Data set [1] addresses T1, ATP-dependent translocase ABCB1 (Homo sapiens, UniProt P08183). Put plainly: Inhibition of human MDR1 expressed in mouse NIH/3T3 cells assessed as reduction in vinblastine IC50 at 10 uM by MTT assay. The settings on record: nih3t3, 10 µM. The class given is cell-based. Put shortly: (§1)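 Parental NIH-3T3 and MDR1-G185 cells were grown in DMEM with 10% iFBS. They were exposed to increasing DNM or VLB (up to 500 ng/mL) with or without compound at fixed 1, 3 or 10 μM. Growth was read by MTT, and IC50 came from a four-parameter logistic fit. Reversal index = IC50 without compound / IC50 with compound in MDR1 cells. Mean ± SD of two independent experiments in triplicate.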

For data set [2], the target named is T1, ATP-dependent translocase ABCB1. Kind of data set: Inhibition of human MDR1 expressed in mouse NIH/3T3 cells assessed as reduction in vinblastine IC50 at 1 uM by MTT assay. In kind it is cell-based. The settings on record: nih3t3, 1 µM. In a few lines: as §1
For data set [3] the target is unchanged. Put plainly: Inhibition of human MDR1 expressed in mouse NIH/3T3 cells assessed as reduction in daunomycin IC50 at 3 uM by MTT assay. In kind it is cell-based. The following applies: nih3t3, 3 µM. Put shortly:
as §1

A short description of data set [4]: Intrinsic cytotoxicity against mouse NIH/3T3 cells transfected with human MDR1 by MTT assay. In kind it is ADME, cell-based, NIH3T3. In a few lines: (§2)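 Intrinsic cytotoxicity was measured by MTT in parental NIH-3T3 and MDR1-G185 cells. CC50 came from a four-parameter logistic fit. The top tested concentration was 60 μM, limited by DMSO toxicity, and growth at 60 μM is given as % of untreated control. Mean ± SD of three independent experiments in duplicate.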

Data set [5] addresses T1, ATP-dependent translocase ABCB1. Kind of data set: Inhibition of human MDR1 expressed in mouse NIH/3T3 cells assessed as reduction in vinblastine IC50 at 3 uM by MTT assay. In kind it is cell-based. The following applies: nih3t3, 3 µM. Put shortly:
as §1

For data set [6] the target is unchanged. Kind of data set: Inhibition of human MDR1 expressed in mouse NIH/3T3 cells assessed as reduction in daunomycin IC50 at 1 uM by MTT assay. In kind it is cell-based. The following applies: nih3t3, 1 µM. In a few lines:
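Parental NIH-3T3 and MDR1-G185 cells were grown in DMEM with 10% iFBS. They were exposed to increasing DNM or VLB (up to 500 ng/mL) with or without compound at fixed 1, 3 or 10 μM. Growth was read by MTT, and IC50 came from a four-parameter logistic fit. Mean ± SD of two independent experiments in triplicate.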

The nature of data set [7]: Intrinsic cytotoxicity against mouse NIH/3T3 cells by MTT assay. The class given is cell-based, NIH3T3. Put shortly:
as §2

Data set [8] deals with T1, ATP-dependent translocase ABCB1. Put plainly: Inhibition of human MDR1 expressed in mouse NIH/3T3 cells assessed as inhibition of daunomycin efflux incubated for 30 mins by flow cytometry. The class given is cell-based, NIH3T3. In a few lines:
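Ki for DNM efflux. MDR1-G185 NIH-3T3 cells were incubated 30 min at 37 °C with DNM (2 μM) and varying compound concentrations, then read by flow cytometry. Fluorescence was converted to % P-gp inhibition, normalized to cells treated with 5 mM sodium orthovanadate (100%). Ki was fitted from I = (Imax × S)/(Ki + S). Mean ± SD of three independent experiments in triplicate.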

For data set [9] the target is unchanged. Kind of data set: Inhibition of human MDR1 expressed in mouse NIH/3T3 cells assessed as reduction in daunomycin IC50 at 10 uM by MTT assay. The class given is cell-based. The following applies: nih3t3, 10 µM. In a few lines: as §1
Data set [10] is described as follows: Intrinsic cytotoxicity against mouse NIH/3T3 cells assessed as cell growth at 60 uM by MTT assay. In kind it is cell-based, NIH3T3. The settings on record: read-out: Activity. In a few lines:
as §2

T1 sequence (P08183 whole entry): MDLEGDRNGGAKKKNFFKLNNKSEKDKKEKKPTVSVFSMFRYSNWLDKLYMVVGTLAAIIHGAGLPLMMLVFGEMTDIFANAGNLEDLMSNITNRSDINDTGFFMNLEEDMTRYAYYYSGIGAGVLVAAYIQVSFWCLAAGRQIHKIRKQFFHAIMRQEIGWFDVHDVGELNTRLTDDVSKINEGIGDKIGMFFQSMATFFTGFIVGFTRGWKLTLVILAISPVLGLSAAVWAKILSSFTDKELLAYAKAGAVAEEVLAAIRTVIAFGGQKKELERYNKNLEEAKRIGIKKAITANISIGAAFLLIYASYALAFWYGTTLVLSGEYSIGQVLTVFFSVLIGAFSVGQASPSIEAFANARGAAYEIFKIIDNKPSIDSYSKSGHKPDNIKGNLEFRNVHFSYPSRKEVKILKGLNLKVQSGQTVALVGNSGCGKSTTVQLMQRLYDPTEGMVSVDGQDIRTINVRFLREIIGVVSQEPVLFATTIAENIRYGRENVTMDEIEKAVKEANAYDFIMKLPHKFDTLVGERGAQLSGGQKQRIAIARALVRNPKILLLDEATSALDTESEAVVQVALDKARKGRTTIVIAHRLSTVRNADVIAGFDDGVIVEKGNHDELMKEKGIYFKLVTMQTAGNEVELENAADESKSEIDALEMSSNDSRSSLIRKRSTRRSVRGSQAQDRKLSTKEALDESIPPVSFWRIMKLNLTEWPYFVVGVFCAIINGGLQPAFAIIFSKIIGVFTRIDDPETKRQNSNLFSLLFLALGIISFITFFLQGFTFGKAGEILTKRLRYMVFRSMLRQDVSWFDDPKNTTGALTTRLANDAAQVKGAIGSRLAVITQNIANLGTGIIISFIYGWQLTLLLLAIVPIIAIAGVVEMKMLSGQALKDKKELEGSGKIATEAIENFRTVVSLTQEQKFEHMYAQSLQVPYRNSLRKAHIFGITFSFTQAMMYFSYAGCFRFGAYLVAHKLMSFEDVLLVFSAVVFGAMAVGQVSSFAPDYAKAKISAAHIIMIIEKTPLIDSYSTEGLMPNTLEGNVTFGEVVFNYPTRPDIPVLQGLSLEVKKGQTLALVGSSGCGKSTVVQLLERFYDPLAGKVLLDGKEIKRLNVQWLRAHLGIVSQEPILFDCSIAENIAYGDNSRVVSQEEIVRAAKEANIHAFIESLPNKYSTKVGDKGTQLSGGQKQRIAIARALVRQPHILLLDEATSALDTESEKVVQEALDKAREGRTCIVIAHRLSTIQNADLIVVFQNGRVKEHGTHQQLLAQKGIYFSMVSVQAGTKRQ

As for `CC(=O)O[C@H]1CC[C@](C)(O)[C@]23OC(C)(C)[C@H]([C@H](OC(=O)/C=C/c4ccccc4)[C@H](OC(=O)c4ccccc4)[C@]12C)[C@H]3OC(=O)CCC(=O)OCCO`, the “fold change (FC)” value in data set [1] is on record as 145.9; in [2], 6.5; in [3], 7.5; in data set [5] it was 26.8; in data set [6], 2.6; in data set [9], 10.6. For the same compound, the CC50 in data set [4] came to 29.2 µM; in data set [7], 27.7 µM. Besides, the inhibition constant (Ki) in [8] amounted to 0.5 µM.
As for `COC(=O)CCC(=O)O[C@@H]1[C@H]2[C@H](OC(=O)/C=C/c3ccccc3)[C@H](OC(=O)c3ccccc3)[C@]3(C)[C@@H](OC(C)=O)CC[C@](C)(O)[C@@]13OC2(C)C`, the CC50 was found to be 17.6 µM in data set [4] and 36.4 µM in data set [7]. Besides, the Ki in [8] came out at 0.23 µM.
In the same order, the values of `CCOC(=O)CCC(=O)O[C@@H]1[C@H]2[C@H](OC(=O)/C=C/c3ccccc3)[C@H](OC(=O)c3ccccc3)[C@]3(C)[C@@H](OC(C)=O)CC[C@](C)(O)[C@@]13OC2(C)C` are 15.3 µM, 58.9 µM and 0.26 µM.
With `CC(=O)O[C@H]1CC[C@](C)(O)[C@]23OC(C)(C)[C@H]([C@H](OC(=O)/C=C\c4ccccc4)[C@H](OC(=O)c4ccccc4)[C@]12C)[C@H]3OC(=O)c1cnccn1`, the “fold change (FC)” value in data set [1] worked out at 39.6; in data set [2], 5.2; in [3] it was 5.2; in data set [5], 18.7; in data set [6], 3.2; in [9], 9. Further, in data set [10], the viability at 60 µM amounted to 68.3%. Moreover, the CC50 in data set [4] is 31.2 µM; in data set [7] it was > 60 µM. Besides, the Ki in data set [8] is 0.42 µM.
Regarding `CC(=O)O[C@H]1CC[C@](C)(O)[C@]23OC(C)(C)[C@H]([C@H](OC(=O)/C=C/c4ccccc4)[C@H](OC(=O)c4ccccc4)[C@]12C)[C@H]3OC(=O)CCC(=O)OC1CCCCC1O` (some centres undefined), the “fold change (FC)” value in [1] came out at 107.8; in data set [2] it was 9.9; in [3], 11; in data set [5], 40.3; in data set [6], 3.9; in [9], 12.8. Further, the CC50 in data set [4] came out at 19.9 µM; in [7], 24.3 µM. Moreover, the inhibitory constant (Ki) in [8] is 0.46 µM.
Regarding `CC(=O)O[C@H]1CC[C@@H](C)[C@]23OC(C)(C)[C@H]([C@H](OC(=O)CCc4ccccc4)[C@H](OC(=O)c4ccccc4)[C@]12C)[C@H]3O`, in data set [10], the viability at 60 µM is 72.3%. Further, the CC50 is 14.2 µM in data set [4] and > 60 µM in data set [7]. The Ki in data set [8] turned out to be 0.4 µM.
For the compound `CC(=O)O[C@H]1CC[C@](C)(OC(=O)CN2CCOCC2)[C@]23OC(C)(C)[C@H]([C@H](OC(=O)/C=C/c4ccccc4)[C@H](OC(=O)c4ccccc4)[C@]12C)[C@H]3OC(C)=O`, the “fold change (FC)” value in data set [1] turned out to be 173.4; in [2], 21.1; in data set [3], 10.9; in [5], 49.6; in data set [6], 5.7; in data set [9], 16.1. The CC50 in data set [4] was determined as 33.1 µM; in [7], 36.2 µM. In addition, the Ki in data set [8] turned out to be 0.31 µM.
Take `CC(=O)O[C@H]1CC[C@](C)(O)[C@]23OC(C)(C)[C@H]([C@H](OC(=O)/C=C\c4ccccc4)[C@H](OC(=O)c4ccccc4)[C@]12C)[C@H]3OC(C)=O`: the “fold change (FC)” value came out at 77 in data set [1]; 12.1 in data set [2]; 24 in [3]; 19.7 in data set [5]; 7 in data set [6]; 30.3 in data set [9]. The values for the CC50 in data set [4] and in data set [7] were 22.9 µM and 12 µM, respectively.
Turning to `CCC(C)C(=O)O[C@@H]1[C@H]2[C@H](OC(=O)/C=C/c3ccccc3)[C@H](OC(=O)c3ccccc3)[C@]3(C)[C@@H](OC(C)=O)CC[C@](C)(O)[C@@]13OC2(C)C` (some centres undefined), the viability at 60 µM in data set [10] is 57.3%. Besides, the CC50 in [4] was 13.2 µM; in [7], > 60 µM. Moreover, the Ki in data set [8] is 0.41 µM.
`CCCC(=O)O[C@@H]1[C@H]2[C@H](OC(=O)/C=C/c3ccccc3)[C@H](OC(=O)c3ccccc3)[C@]3(C)[C@@H](OC(C)=O)CC[C@](C)(O)[C@@]13OC2(C)C`: the results for the 50% cytotoxic concentration (CC50) in [4] and in data set [7] were 18.3 µM and 44.9 µM, respectively. Besides, in data set [8], the Ki stood at 0.32 µM.
In the case of `COC(=O)CCCC(=O)O[C@@H]1[C@H]2[C@H](OC(=O)/C=C/c3ccccc3)[C@H](OC(=O)c3ccccc3)[C@]3(C)[C@@H](OC(C)=O)CC[C@](C)(O)[C@@]13OC2(C)C`, the “fold change (FC)” value in data set [1] stood at 103.6; in [2] it was 7.5; in data set [3], 12.3; in data set [5], 37.7; in data set [6], 6; in [9], 15.9. Besides, in data set [10], the viability at 60 µM came to 71.3%. For the same compound, the CC50 in data set [4] was 28.2 µM; in data set [7], > 60 µM. The Ki in [8] was determined as 0.61 µM.
For `CC(=O)O[C@H]1CC[C@](C)(O)[C@]23OC(C)(C)[C@H]([C@H](OC(=O)/C=C/c4ccccc4)[C@H](OC(=O)c4ccccc4)[C@]12C)[C@H]3OC(=O)CBr`, the results for the CC50 in data set [4] and in data set [7] were 5.7 µM and 8.6 µM, respectively. The Ki in [8] came out at 0.31 µM.
Take `CC(=O)O[C@H]1CC[C@](C)(O)[C@@]23OC(C)(C)[C@@H](C2=O)[C@H](OC(=O)/C=C/c2ccccc2)[C@H](OC(=O)c2ccccc2)[C@]13C`: the “fold change (FC)” value in data set [1] was found to be 106.3; in data set [2], 11.6; in data set [3] it was 10.4; in [5], 29.4; in data set [6] it was 5.2; in [9], 15.9. The CC50 in data set [4] was determined as 34.8 µM; in [7], 18.9 µM. Also, the Ki in data set [8] amounted to 0.63 µM.
For the compound `CC(=O)O[C@H]1CC[C@](C)(O)[C@]23OC(C)(C)[C@H]([C@H](OC(=O)/C=C/c4ccccc4)[C@H](OC(=O)c4ccccc4)[C@]12C)[C@H]3OC(=O)C1CC1`, the CC50 in [4] turned out to be 11.2 µM; in data set [7], 50.3 µM. Moreover, the Ki in data set [8] was determined as 0.24 µM.
`CC(=O)O[C@H]1CC[C@](C)(Cl)[C@]23OC(C)(C)[C@H]([C@H](OC(=O)/C=C/c4ccccc4)[C@H](OC(=O)c4ccccc4)[C@]12C)[C@H]3Cl`: the “fold change (FC)” value in [1] was found to be 113.9; in [2] it was 11.6; in data set [3], 12.9; in [5], 33; in data set [6], 5.2; in [9], 14.8. The CC50 in [4] turned out to be 31.4 µM; in data set [7] it was 43.7 µM. In data set [8], the Ki came to 1.34 µM.
Take `CC(=O)O[C@H]1CC[C@](C)(O)[C@]23OC(C)(C)[C@H]([C@H](OC(=O)CCc4ccccc4)[C@H](OC(=O)c4ccccc4)[C@]12C)[C@H]3O`: the “fold change (FC)” value in data set [1] came to 43.8; in data set [2], 11.1; in data set [3], 8.1; in [5] it was 23.6; in [6], 3.3; in [9] it was 11.6. The values for the 50% cytotoxic concentration (CC50) in [4] and in data set [7] were 30.3 µM and 25.4 µM, respectively. For the same compound, in data set [8], the Ki was 0.47 µM.
Consider `CC(=O)O[C@H]1CC[C@](C)(O)[C@]23OC(C)(C)[C@H]([C@H](OC(=O)/C=C\c4ccccc4)[C@H](OC(=O)c4ccccc4)[C@]12C)[C@H]3OC(=O)c1ccccc1`, for which the “fold change (FC)” value is given as 59.5 in data set [1]; 15.5 in data set [2]; 14.5 in [3]; 30.1 in [5]; 4.1 in data set [6]; 14.7 in data set [9]. The CC50 is 25.9 µM in data set [4] and 27.2 µM in data set [7]. The Ki in data set [8] amounted to 0.25 µM.
